The values below come from ChEMBL document CHEMBL4024771, “Optimization of Orally Bioavailable Enhancer of Zeste Homolog 2 (EZH2) Inhibitors Using Ligand and Property-Based Design Strategies: Identification of Development Candidate …” (J Med Chem, 2018).

One may read the Ki as the equilibrium dissociation constant of an inhibitor or competing ligand from its target. For orientation: IC50 means the concentration at which inhibition is half-maximal. Usually logD stands for lipophilicity at a set pH, counting ionised and neutral species. A high value points to higher lipophilicity.

Converted amounts (≈) assume the structure as drawn.

Test system in the first data set: not listed separately
Briefly: Intrinsic clearance in human liver microsomes assessed per mg protein at 1 uM preincubated for 10 mins followed by NADPH addition measured after 45 mins by LC-MS/MS analysis. It counts as ADME, microsome. To be noted: liver microsomes, read-out: CLH. Summed up:
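Test compound (1 μM) with pooled liver microsomes (0.8 mg/mL protein) in 100 mM potassium phosphate pH 7.4, 10 min preincubation, started with 2 mM NADPH, 45 min at 37 °C, in triplicate. Samples quenched with cold methanol containing buspirone internal standard, analysed by LC−MS/MS. CLint derived from t1/2 of parent loss (log-linear slope).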
(In general: Liver microsomes are a subcellular fraction often used to study metabolism.)
As for `COC(c1cc(Cl)c2c(c1Cl)C(=O)N(Cc1c(C)cc(C)[nH]c1=O)CC2)C1CCN(C2COC2)CC1` (single isomer, unassigned; (-)), the microsomal CLint at 1 µM was 78.3 µL/min/mg.

Regarding `COC(c1cc(Cl)c2c(c1Cl)C(=O)N(Cc1c(C)cc(C)[nH]c1=O)CC2)C1CCN(C(=O)CO)CC1` (single isomer, unassigned; (-)), the microsomal CLint at 1 µM stood at 23 µL/min/mg.

In the case of `COc1cc(C)[nH]c(=O)c1CN1CCc2c(Cl)cc(C(OC)C3CCOC3)c(Cl)c2C1=O` (single isomer, unassigned; form 2), the microsomal CLint at 1 µM was 75 µL/min/mg.

In the case of `Cc1cc(C)c(CN2CCc3c(Cl)cc(C(CO)C4CCOC4)c(Cl)c3C2=O)c(=O)[nH]1` (stereo in doubt), the microsomal CLint at 1 µM was found to be 20 µL/min/mg.

For `Cc1cc(C)c(CN2CCc3c(Cl)cc(C(CO)C4CCOCC4)c(Cl)c3C2=O)c(=O)[nH]1` (stereo in doubt; (+)-8b), the microsomal CLint at 1 µM was 34.7 µL/min/mg.

As for `Cc1cc(C)c(CN2CCc3c(Cl)cc(C(CO)c4ccon4)c(Cl)c3C2=O)c(=O)[nH]1` (stereo in doubt; (-)-21b), the microsomal CLint at 1 µM came out at 22.7 µL/min/mg.

In another data set the target is Histone-lysine N-methyltransferase EZH2 (Homo sapiens, UniProt Q15910, Y641N). Briefly: Inhibition of EZH2 Y641N mutant (unknown origin) using oligonucleosomes as substrate after 60 mins in presence of [3H]SAM by scintillation counting analysis.
Histone-lysine N-methyltransferase EZH2 (Homo sapiens, UniProt Q15910, Y641N), sequence (Q15910 whole entry Y641N): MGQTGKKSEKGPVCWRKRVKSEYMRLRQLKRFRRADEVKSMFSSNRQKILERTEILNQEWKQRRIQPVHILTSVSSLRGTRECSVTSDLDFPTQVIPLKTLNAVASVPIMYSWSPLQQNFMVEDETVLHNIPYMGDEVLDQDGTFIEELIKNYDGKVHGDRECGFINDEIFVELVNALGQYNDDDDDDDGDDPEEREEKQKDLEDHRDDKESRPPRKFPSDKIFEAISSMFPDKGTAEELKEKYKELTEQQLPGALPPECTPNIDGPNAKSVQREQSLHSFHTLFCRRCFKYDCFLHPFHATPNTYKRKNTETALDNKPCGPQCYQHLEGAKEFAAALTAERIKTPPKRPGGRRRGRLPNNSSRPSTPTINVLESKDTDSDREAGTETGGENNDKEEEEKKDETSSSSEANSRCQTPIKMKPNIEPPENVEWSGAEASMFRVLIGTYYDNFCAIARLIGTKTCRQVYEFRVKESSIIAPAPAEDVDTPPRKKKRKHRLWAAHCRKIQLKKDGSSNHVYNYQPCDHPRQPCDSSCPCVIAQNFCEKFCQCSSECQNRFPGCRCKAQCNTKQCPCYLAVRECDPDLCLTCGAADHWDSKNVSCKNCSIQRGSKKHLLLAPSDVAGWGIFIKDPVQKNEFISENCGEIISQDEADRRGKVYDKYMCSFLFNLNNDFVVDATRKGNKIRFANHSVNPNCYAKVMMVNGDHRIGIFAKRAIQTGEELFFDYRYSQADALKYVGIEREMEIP
Settings: not given
Take `COC(c1cc(Cl)c2c(c1Cl)C(=O)N(Cc1c(C)cc(C)[nH]c1=O)CC2)C1CCN(C2COC2)CC1` (single isomer, unassigned; (-)): the Ki came out at 530 nM.

As for `COC(c1cc(Cl)c2c(c1Cl)C(=O)N(Cc1c(C)cc(C)[nH]c1=O)CC2)C1CCN(C(=O)CO)CC1` (single isomer, unassigned; (-)), the Ki came to 70 nM.

`COc1cc(C)[nH]c(=O)c1CN1CCc2c(Cl)cc(C(OC)C3CCOC3)c(Cl)c2C1=O` (single isomer, unassigned; form 2): the Ki came to 92 nM.

As for `Cc1cc(C)c(CN2CCc3c(Cl)cc(C(CO)C4CCOC4)c(Cl)c3C2=O)c(=O)[nH]1` (stereo in doubt), the Ki worked out at 150 nM.

Regarding `Cc1cc(C)c(CN2CCc3c(Cl)cc(C(CO)C4CCOCC4)c(Cl)c3C2=O)c(=O)[nH]1` (stereo in doubt; (+)-8b), the inhibitory constant (Ki) was 3270 nM.

Test system in another data set: not listed separately
Kind of data set: Kinetic solubility of the compound. It counts as physicochemical.
Settings: not given
`COC(c1cc(Cl)c2c(c1Cl)C(=O)N(Cc1c(C)cc(C)[nH]c1=O)CC2)C1CCN(C2COC2)CC1` (single isomer, unassigned; (-)): the Kinetic_solubility was 519 µM.

`COC(c1cc(Cl)c2c(c1Cl)C(=O)N(Cc1c(C)cc(C)[nH]c1=O)CC2)C1CCN(C(=O)CO)CC1` (single isomer, unassigned; (-)) registered a Kinetic_solubility of 513 µM.

Regarding `COc1cc(C)[nH]c(=O)c1CN1CCc2c(Cl)cc(C(OC)C3CCOC3)c(Cl)c2C1=O` (single isomer, unassigned; form 2), the Kinetic_solubility was 505 µM.

Regarding `Cc1cc(C)c(CN2CCc3c(Cl)cc(C(CO)c4ccon4)c(Cl)c3C2=O)c(=O)[nH]1` (stereo in doubt; (-)-21b), the Kinetic_solubility was 481 µM.

Still in this data set, the particulars now being: read-out: Kinetic_solubility.
With `Cc1cc(C)c(CN2CCc3c(Cl)cc(C(CO)C4CCOC4)c(Cl)c3C2=O)c(=O)[nH]1` (stereo in doubt), the solubility kinetic was found to be 522 µM (≈ 243 µg/mL).

Regarding `Cc1cc(C)c(CN2CCc3c(Cl)cc(C(CO)C4CCOCC4)c(Cl)c3C2=O)c(=O)[nH]1` (stereo in doubt; (+)-8b), the solubility kinetic stood at 496 µM (≈ 238 µg/mL).

The subject of the next data set is KARPAS-422. Briefly: Antiproliferative activity against human KARPAS422 cells after 72 hrs by resazurin assay. It counts as functional, cell-based. Conditions: karpas-422. For orientation: The colour change of resazurin is a common sign of viable cells or microbes.
`COC(c1cc(Cl)c2c(c1Cl)C(=O)N(Cc1c(C)cc(C)[nH]c1=O)CC2)C1CCN(C2COC2)CC1` (single isomer, unassigned; (-)): half-maximal inhibition (IC50) was put at 2260 nM.

In turn, `COC(c1cc(Cl)c2c(c1Cl)C(=O)N(Cc1c(C)cc(C)[nH]c1=O)CC2)C1CCN(C(=O)CO)CC1` (single isomer, unassigned; (-)) yielded an IC50 of 3140 nM.

In turn, `COc1cc(C)[nH]c(=O)c1CN1CCc2c(Cl)cc(C(OC)C3CCOC3)c(Cl)c2C1=O` (single isomer, unassigned; form 2) came in with an IC50 of 269 nM.

`Cc1cc(C)c(CN2CCc3c(Cl)cc(C(CO)C4CCOC4)c(Cl)c3C2=O)c(=O)[nH]1` (stereo in doubt) displayed an IC50 of 1040 nM.

For `Cc1cc(C)c(CN2CCc3c(Cl)cc(C(CO)C4CCOCC4)c(Cl)c3C2=O)c(=O)[nH]1` (stereo in doubt; (+)-8b), inhibition was half-maximal at 4400 nM (IC50).

Molecule `Cc1cc(C)c(CN2CCc3c(Cl)cc(C(CO)c4ccon4)c(Cl)c3C2=O)c(=O)[nH]1` (stereo in doubt; (-)-21b) displayed an IC50 of 2490 nM.

Test system in a further data set: not listed separately
Kind of data set: Passive permeability in MDCK cells at 2 uM after 90 mins by LC-MS/MS analysis. Conditions: dog, mdck, […], 2 µM. It counts as ADME, cell-based, Canis lupus familiaris. Summed up:
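Low-efflux MDCK cells (MDCK-LE) on 96-well inserts, used on day 4. Monodirectional transport of 2 μM drug in transport buffer with 0.1% DMSO at 37 °C. Donor and receiver sampled at 0 and 90 min for LC−MS/MS. Donor pH 6.5 and 7.4, receiver pH 7.4.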
Molecule `COC(c1cc(Cl)c2c(c1Cl)C(=O)N(Cc1c(C)cc(C)[nH]c1=O)CC2)C1CCN(C2COC2)CC1` (single isomer, unassigned; (-)) returned a permeability of 7.9 ×10⁻⁶ cm/s.

The molecule `COC(c1cc(Cl)c2c(c1Cl)C(=O)N(Cc1c(C)cc(C)[nH]c1=O)CC2)C1CCN(C(=O)CO)CC1` (single isomer, unassigned; (-)) registered a permeability of 7.1 ×10⁻⁶ cm/s.

Take `COc1cc(C)[nH]c(=O)c1CN1CCc2c(Cl)cc(C(OC)C3CCOC3)c(Cl)c2C1=O` (single isomer, unassigned; form 2): the permeability came out at 8.2 ×10⁻⁶ cm/s.

`Cc1cc(C)c(CN2CCc3c(Cl)cc(C(CO)C4CCOC4)c(Cl)c3C2=O)c(=O)[nH]1` (stereo in doubt) registered a permeability of 2.7 ×10⁻⁶ cm/s.

In turn, `Cc1cc(C)c(CN2CCc3c(Cl)cc(C(CO)C4CCOCC4)c(Cl)c3C2=O)c(=O)[nH]1` (stereo in doubt; (+)-8b) gave a permeability of 2.9 ×10⁻⁶ cm/s.

Take `Cc1cc(C)c(CN2CCc3c(Cl)cc(C(CO)c4ccon4)c(Cl)c3C2=O)c(=O)[nH]1` (stereo in doubt; (-)-21b): the permeability is 8.6 ×10⁻⁶ cm/s.

Test system in another data set: not listed separately
Kind of data set: Lipophilicity, log D of the compound at pH 7.4. Conditions: buffer, pH 7.4.
Turning to `COC(c1cc(Cl)c2c(c1Cl)C(=O)N(Cc1c(C)cc(C)[nH]c1=O)CC2)C1CCN(C2COC2)CC1` (single isomer, unassigned; (-)), the pH-dependent lipophilicity (logD) was 2.8.

The molecule `COC(c1cc(Cl)c2c(c1Cl)C(=O)N(Cc1c(C)cc(C)[nH]c1=O)CC2)C1CCN(C(=O)CO)CC1` (single isomer, unassigned; (-)) came in with a logD of 2.3.

`COc1cc(C)[nH]c(=O)c1CN1CCc2c(Cl)cc(C(OC)C3CCOC3)c(Cl)c2C1=O` (single isomer, unassigned; form 2) showed a logD of 2.4.

In another data set the target is Histone-lysine N-methyltransferase EZH2 (Homo sapiens, UniProt Q15910). Briefly: Inhibition of EZH2 in human KARPAS422 cells assessed as reduction in H3K27me3 level after 72 hrs by ELISA.
Histone-lysine N-methyltransferase EZH2 (Homo sapiens, UniProt Q15910), sequence (Q15910 whole entry): as the sequence (Q15910 whole entry Y641N) above, with N641Y counted along it
Settings: not given
A general note: An ELISA detects its analyte on a solid surface through an enzyme-linked reagent.
On to `COC(c1cc(Cl)c2c(c1Cl)C(=O)N(Cc1c(C)cc(C)[nH]c1=O)CC2)C1CCN(C2COC2)CC1` (single isomer, unassigned; (-)), for which the IC50 was determined as 1310 nM.

Consider `COC(c1cc(Cl)c2c(c1Cl)C(=O)N(Cc1c(C)cc(C)[nH]c1=O)CC2)C1CCN(C(=O)CO)CC1` (single isomer, unassigned; (-)), for which the IC50 was determined as 749 nM.

Consider `COc1cc(C)[nH]c(=O)c1CN1CCc2c(Cl)cc(C(OC)C3CCOC3)c(Cl)c2C1=O` (single isomer, unassigned; form 2), for which the IC50 is 391 nM.

For `Cc1cc(C)c(CN2CCc3c(Cl)cc(C(CO)C4CCOC4)c(Cl)c3C2=O)c(=O)[nH]1` (stereo in doubt), the IC50 was determined as 1010 nM.

On to `Cc1cc(C)c(CN2CCc3c(Cl)cc(C(CO)C4CCOCC4)c(Cl)c3C2=O)c(=O)[nH]1` (stereo in doubt; (+)-8b), for which the IC50 was found to be 14800 nM.
